Screening data: PubChem BioAssay, several laboratories
TNF necrop inh: inhibitors of TNF-alpha triggered necroptosis, primary screen, cell-based, Jurkat FADD-/-, single concentration; Jurkat FADD-/- TNF necroptosis rescue, ATP luminescence, 24 h; 0 = TNF only, 100 = no-TNF cells; activation (protection from cell death), % at 10 µM; 220,000 tested, 0.068% active;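 active means activation, meaning protection from cell death, of at least 50% relative to plate controls; inactive means activation below 50%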;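 further: necroptosis triggered by 40 ng/mL TNF-alpha added together with compound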
STAT3 blocker: IL-6 driven STAT3 reporter inhibitors, primary screen, U3A cells, luciferase, luminescence, MLSCN library | IL-6 STAT3-luciferase reporter; host cell line lacks STAT1 | inhibition, % at 5.5 µM | 190,000 tested, 0.89% active;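 active means inhibition above the mean inhibition across all screened compounds plus 3 SD, cut at about 44% in these data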;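 further: 0% = DMSO only wells and 100% = 100 µM nifuroxazide control wells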
STAT3 act: IL-6 driven STAT3 reporter potentiators, primary screen, U3A cells, luciferase, luminescence, MLSCN library. IL-6 STAT3-luciferase reporter; 100% = signal with IL-6 EC80 alone. activation (% of control), % at 5.6 µM. 190,000 tested, 0.91% active;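 active means activation above the screen-wide mean of compound activation plus 3 SD, cut at about 130% in these data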;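 further: 0% = background luminescence of wells with medium and substrate only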
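Assay system – human STAT1-deficient U3A cells with stable STAT3-luciferase reporter · Also added – IL-6 (33 ng/mL) · Schedule – compound 1 h, then IL-6 6 h at 37 °C · Technique – reporter luminescence signal · Evaluation – % activation versus median of IL-6-stimulated wells · Benchmarks – IL-6-only wells as 100% reference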
L929 necroptosis: inhibitors of zVAD-triggered necroptosis, primary screen, L929 cells | L929 zVAD necroptosis rescue, ATP luminescence, 24 h; with zVAD 60 µM | viability rescue, % at 10 µM | 220,000 tested, 0.38% active | AID 1377, 2008;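 active means activation, scaled between plate controls, above about 75%, limit read from the data; inactive means activation under that limit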;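 further: 0% = zVAD with DMSO and 100% = DMSO alone without zVAD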
STAT1 inh: STAT1 signaling inhibitors, primary screen, cell-based, HTS, luciferase reporter. NIH 3T3 STAT1-luciferase reporter, IFN-gamma, luminescence. inhibition, % at 5.5 µM. 200,000 tested, 0.35% active. AID 920, 2007;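 active means inhibition above a set limit, the mean inhibition across all tested compounds plus 3 SD, cut at about 34% in these data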;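 further: 0% = IFN-gamma with DMSO and 100% = IFN-gamma with 300 µM nifuroxazide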
Active calls of the source: *; / = no result shown. Most compounds without a hit are left out; they make up all but 2.1% or so of the library.

SMILES	TNF necrop inh	STAT3 blocker	STAT3 act	L929 necroptosis	STAT1 inh
O=C(/C=C/c1ccccc1)Nc1cccc(C(=O)O)c1	-1.8	107.0*	9.8	4.9	95.8*
O=C(NC1CCCCC1)c1ccc(COCC(F)(F)F)o1	0.2	2.2	101.5	-0.1	-4.1
CSc1ccc(/C=C/C(=O)Nc2ccccc2)cc1	-3.7	79.2*	36.5	17.0	53.3*
Cn1cc(CNCc2ccc(OC(F)(F)F)cc2)c(-c2ccc3c(c2)OCCO3)n1	-3.3	56.3*	54.4	0.8	33.4
O=C(NC(=S)Nc1ccc(Br)cn1)c1cccs1	0.7	-84.1	168.2*	0.6	-111.8
COc1ccc(S(=O)(=O)N(C)C)cc1NC(=O)Cc1c[nH]c2ccccc12	1.3	-40.0	133.3*	-2.2	13.8
Cc1cc(O)c(NC(=O)c2cc([N+](=O)[O-])ccc2Cl)cc1C	5.4	-39.8	134.2*	4.1	-8.0
O=C(Nc1ccc(F)cc1)C(c1ccccc1)N1CCN(S(=O)(=O)c2ccccc2)CC1 (centres undefined)	3.1	4.7	98.5	3.0	18.1
Cc1cc(C(=O)CN2C(=O)NC(C)(c3ccccc3)C2=O)c(C)n1CC1CCCO1 (centres undefined)	-0.8	3.4	96.6	0.3	6.3
Cc1nnsc1NC(=O)OCc1ccc(C(C)(C)C)cc1	-17.8	64.9*	48.5	0.7	1.9
Cc1cccc2nc(=S)n(C(=O)c3ccco3)n12	-2.7	-32.1	133.7*	1.1	-106.5
Cc1ccc(C(=O)NCCc2cccs2)cc1	1.7	80.7*	35.6	1.4	57.6*
Cc1ccccc1NC(=O)c1cnc(Nc2nc3ccccc3s2)nc1C	-2.1	6.2	96.2	-0.1	1.8
CC(CNC(=O)c1ccc2c(c1)OCO2)c1ccc([N+](=O)[O-])cc1 (centres undefined)	0.9	10.0	96.7	0.6	6.6
O=C(c1ccco1)n1c(=S)nc2ccccn21	-2.0	0.6	105.8	-0.2	-47.8
COc1ccc(-c2nc3c(Br)c(N)c(Br)cc3o2)cc1	-0.2	-87.7	177.8*	-0.2	-38.9
O=C(Nc1ccccc1)n1cc(-c2ccccn2)c(N2CCOCC2)n1	-4.4	-36.3	133.4*	4.9	-0.1
O=C(Nc1ccc(F)cc1)Nc1ccc([N+](=O)[O-])cn1	0.9	29.0	78.0	6.8	3.3
Brc1ccc(CN2CCN(c3ccccn3)CC2)s1	-0.3	17.4	89.8	0.8	-0.9
O=C(O)c1cccc(NC(=S)N/N=C/c2cccc(O)c2)c1	0.1	60.1*	51.0	1.4	43.4*
CCN(CC)c1ccc2cc(-c3nnc(-c4ccccc4)o3)c(=O)oc2c1	-0.1	-12.6	112.5	1.3	-60.0
O=[N+]([O-])c1ccc(Nc2ccc(F)cc2)nc1	73.1*	5.0	98.1	3.6	10.2
O=C(NC1CCSC1=O)c1ccc(Oc2cccc(C(F)(F)F)c2)nc1 (centres undefined)	-2.3	0.5	99.9	0.2	4.9
O=C(NC(=S)N1CCCc2ccccc21)c1ccc(Cl)cc1	2.4	-50.3	142.4*	0.6	-12.7
CCN1/C(=C/C=C/c2oc3ccc(-c4ccccc4)cc3[n+]2CC)Oc2ccc(-c3ccccc3)cc21	-16.7	54.1*	56.2	-4.9	60.2*
SMILES	TNF necrop inh	STAT3 blocker	STAT3 act	L929 necroptosis	STAT1 inh
CCN(CC)C(=O)c1cc2c(=O)n3ccccc3nc2s1	-1.1	-36.9	134.2*	-0.9	-21.3
COc1ccc(Cc2nc(-c3ccc(Cl)cc3)no2)cc1	0.6	2.1	99.9	0.7	-6.3
Cc1cc(NC(=O)CSc2nc3ccccc3c(=O)n2C(C)c2ccccc2)no1 (centres undefined)	-0.4	-33.3	134.5*	0.5	11.9
O=C(O)c1cc(N/N=C/c2ccc(N3CCOCC3)cc2)ccc1Cl	1.2	/	/	-0.9	/
O=C(CN1CCN(C(c2ccccc2)c2ccccc2)CC1)N1N=CCC1c1ccccc1 (centres undefined)	67.7*	/	/	0.2	/
Cc1ccc(-c2nc(N/N=C/c3cccnc3)c3ccccc3n2)cc1	-12.0	72.1*	41.2	-2.2	57.1*
O=C(NCCN1CCOCC1)c1ccc2c(c1)ncn2C1CCCCC1	0.5	11.7	96.4	88.4*	-5.1
CCOC(=O)Cc1ccc(NC(=O)c2ccc(C(C)(C)C)cc2)cc1	-10.8	96.5*	19.6	32.6	38.4*
S=C(N/N=C/c1ccc2ncccc2c1)Nc1cccnc1	1.5	68.3*	43.8	3.4	38.9*
CNc1cc([N+](=O)[O-])ccc1N/C=C/C(=O)c1ccc2c(c1)OCO2	1.0	-38.1	134.7*	1.3	-38.7
O=[N+]([O-])c1ccccc1CN1CCN(Cc2c[nH]c3ccccc23)CC1	-4.1	-32.6	134.8*	-0.8	17.3
Cc1cccnc1NC(=S)NC(=O)c1cncc(Br)c1	-2.9	3.8	100.8	-0.3	-24.0
CCC(Sc1nnnn1-c1ccccc1)C(=O)NC(C)c1ccccc1 (centres undefined)	0.4	-4.4	105.8	-0.4	-1.4
COCC(=O)NNC(=O)c1ccccc1OC	-0.8	-37.9	135.1*	-0.3	2.1
CCN(C(=O)Cn1c(=O)oc2cc(S(=O)(=O)N3CCOCC3)ccc21)c1ccccc1	1.2	/	/	0.0	/
COc1ccc(Br)cc1/C=C/C(=O)c1ccc(NC(C)=O)cc1	-7.2	8.8	91.9	87.8*	31.2
Cc1nc(-c2ccc(C(=O)Nc3ccccc3F)cc2)cs1	-4.3	87.9*	25.2	-0.4	74.8*
O=[N+]([O-])c1nn(-c2ccc3c(c2)OCCO3)n(O)c1=Nc1ccccc1	-1.1	90.3*	25.3	0.6	45.9*
COc1ccc(-c2nc3ccc([N+](=O)[O-])cc3o2)cc1	-0.6	15.7	89.6	-0.3	-12.6
Cn1nnnc1SCC(=O)Nc1ccc(Oc2ccccc2)cc1	1.6	5.6	97.9	3.7	-6.2
CC(=C1C(=O)c2ccccc2C1=O)N1CCN(CCN=CC2=C(O)CC(C)(C)CC2=O)CC1	-1.2	0.7	98.2	0.8	12.9
Cc1nn(CC(=O)N2CCc3ccccc3C2)c(C)c1[N+](=O)[O-]	0.0	-4.3	107.7	0.6	0.8
C=CCNC(=O)COC(=O)COc1ccc(Cl)cc1C	1.3	-3.5	101.5	0.6	-1.3
O=C(/C(=C(\[O-])c1ccccc1)[n+]1ccc2ccccc2c1)c1ccc([N+](=O)[O-])cc1	0.3	-15.6	115.6	0.0	11.4
CCOc1cc(/C=N/Nc2cccc(C(=O)O)c2)ccc1OC(=O)c1ccccc1	0.0	55.4*	56.4	1.3	77.1*
O=C(Nc1ccccc1C(=O)NC(Cc1c[nH]c2ccccc12)C(=O)O)c1ccco1 (centres undefined)	-0.8	-8.8	112.8	0.1	2.9
O=C(c1cccc(F)c1)N1CCN(Cc2c[nH]c3ccccc23)CC1	1.3	-81.0	168.2*	0.7	7.3
O=C(O)c1cc(/C=C/c2ccc(N3CCOCC3)c([N+](=O)[O-])c2)nc2ccccc12	-5.8	/	/	-1.0	/
